According to ChEMBL document CHEMBL4433203, “Design, synthesis, and evaluation of isoflavone analogs as multifunctional agents for the treatment of Alzheimer's disease” (Eur J Med Chem, 2019):
Active and inactive are the calls of the source. The rule behind the calls is not given here.

Tests used:
[1] = test system: SH-SY5Y; assay: Neuroprotective activity against copper-induced cytotoxicity in human SH-SY5Y cells expressing APP Swedish mutant assessed as increase in cell viability at 10 uM pre-incubated for 2 hrs followed by copper addition and measured after 24 hrs by MTT assay; format: functional, cell-based
[2] = test system: BV-2; assay: Antiinflammatory activity in mouse BV2 cells assessed as reduction in LPS-induced IL-6 production at 10 uM pretreated for 1 hr followed by LPS challenge and measured after 24 hrs by ELISA assay; format: functional, cell-based
[3] = Cytotoxicity in human SH-SY5Y cells assessed as reduction in cell viability after 72 hrs incubation by MTT assay
[4] = test system: BV-2; assay: Antiinflammatory activity in mouse BV2 cells assessed as reduction in LPS-induced TNF-alpha production at 10 uM pretreated for 1 hr followed by LPS challenge and measured after 24 hrs by ELISA assay; format: functional, cell-based
[5] = molecular target: Cholinesterase (Mus musculus, UniProt Q03311); assay: Inhibition of mouse plasma BuChE using S-butyrylacetylthiocholine iodide as substrate measured after 30 mins by Ellman's method relative to control
Cholinesterase, sequence (Q03311 whole entry): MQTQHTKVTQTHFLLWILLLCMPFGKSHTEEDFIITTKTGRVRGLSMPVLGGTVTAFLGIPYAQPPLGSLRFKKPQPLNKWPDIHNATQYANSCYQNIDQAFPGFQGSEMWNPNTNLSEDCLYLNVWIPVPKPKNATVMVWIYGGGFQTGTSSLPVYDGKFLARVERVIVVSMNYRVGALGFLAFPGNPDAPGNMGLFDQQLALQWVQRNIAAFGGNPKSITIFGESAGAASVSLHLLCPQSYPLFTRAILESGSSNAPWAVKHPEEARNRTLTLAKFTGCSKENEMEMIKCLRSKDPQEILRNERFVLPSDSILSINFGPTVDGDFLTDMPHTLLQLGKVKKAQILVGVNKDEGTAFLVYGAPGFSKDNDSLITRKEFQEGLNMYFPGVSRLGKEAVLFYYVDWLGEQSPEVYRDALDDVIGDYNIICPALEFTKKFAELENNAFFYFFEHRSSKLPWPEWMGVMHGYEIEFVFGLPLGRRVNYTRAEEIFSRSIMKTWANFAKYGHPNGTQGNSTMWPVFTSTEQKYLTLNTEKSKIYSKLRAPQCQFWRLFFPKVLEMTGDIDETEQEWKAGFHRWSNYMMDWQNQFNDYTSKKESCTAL

[6] = molecular target: T1, Acetylcholinesterase (Mus musculus) (UniProt P21836); details: at 10 µM
T1 sequence (whole entry): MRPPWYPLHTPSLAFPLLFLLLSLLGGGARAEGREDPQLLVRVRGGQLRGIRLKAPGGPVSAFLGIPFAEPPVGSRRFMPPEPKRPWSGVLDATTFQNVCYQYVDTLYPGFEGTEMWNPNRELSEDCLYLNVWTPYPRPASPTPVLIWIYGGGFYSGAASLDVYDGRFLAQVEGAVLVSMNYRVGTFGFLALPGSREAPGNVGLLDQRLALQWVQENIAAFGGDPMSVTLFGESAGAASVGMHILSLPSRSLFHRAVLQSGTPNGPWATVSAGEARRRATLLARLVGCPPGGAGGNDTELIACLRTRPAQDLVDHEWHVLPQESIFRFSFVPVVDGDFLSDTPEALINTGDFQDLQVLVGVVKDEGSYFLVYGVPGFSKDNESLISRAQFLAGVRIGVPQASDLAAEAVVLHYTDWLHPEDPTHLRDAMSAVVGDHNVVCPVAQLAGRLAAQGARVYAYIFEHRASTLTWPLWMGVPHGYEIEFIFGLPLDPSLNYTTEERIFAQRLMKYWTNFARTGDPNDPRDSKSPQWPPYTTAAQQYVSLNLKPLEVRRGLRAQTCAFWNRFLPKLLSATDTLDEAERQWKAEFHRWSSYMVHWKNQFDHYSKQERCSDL

[7] = molecular target: T2, Acetylcholinesterase (Mus musculus, UniProt P21836); assay: Inhibition of mouse brain AChE using acetylthiocholine iodide as substrate measured after 30 mins by Ellman's method
T2 sequence (P21836 whole entry): T1 sequence (whole entry)

[8] = molecular target: T3, Histamine H3 receptor (Homo sapiens, UniProt Q9Y5N1); assay: Inhibition of human H3R expressed in methylhistamine-induced human H3-bla U2OS cells incubated for 30 mins by beta-lactamase complementation technology; format: cell-based
T3 sequence (Q9Y5N1 whole entry, the tested form may be a part): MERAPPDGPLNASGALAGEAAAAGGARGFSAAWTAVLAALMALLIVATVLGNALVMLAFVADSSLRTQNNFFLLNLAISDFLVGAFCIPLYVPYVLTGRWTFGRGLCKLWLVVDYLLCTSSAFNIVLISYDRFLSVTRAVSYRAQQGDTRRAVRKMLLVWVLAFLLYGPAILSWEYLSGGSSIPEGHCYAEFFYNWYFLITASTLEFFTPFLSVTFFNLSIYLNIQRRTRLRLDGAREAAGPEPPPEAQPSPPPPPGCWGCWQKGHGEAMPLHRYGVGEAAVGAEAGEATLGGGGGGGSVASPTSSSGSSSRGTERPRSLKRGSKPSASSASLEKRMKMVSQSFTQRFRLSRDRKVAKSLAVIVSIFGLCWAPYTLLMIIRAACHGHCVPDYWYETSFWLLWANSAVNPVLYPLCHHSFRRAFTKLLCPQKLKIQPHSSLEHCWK
Summary of the method: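 H3-bla U2OS cells co-express human H3R-Gal4-VP16 (TEV site) and β-arrestin/TEV protease with a UAS-β-lactamase reporter. IC50 came from log concentration-inhibition curves. Triplicates, three independent experiments.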

[9] = Antioxidant activity assessed as AAPH radical scavenging activity preincubated for 15 mins with fluorescein before AAPH addition and recorded every 2 mins for 160 mins by ORAC-FL assay; format: functional
Summary of the method: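 ORAC-FL assay in 75 mM PBS, pH 7.4. Compound was preincubated with fluorescein (20 nM final) for 15 min at 37 °C, then AAPH (18 mM final) was added. Fluorescence (ex 460/em 520 nm) was read every 2 min for 160 min. Net area under the decay curve, blank-normalized, is expressed as µM Trolox equivalents per µM compound. Duplicates, ≥3 independent assays.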

[10] = molecular target: T3, Histamine H3 receptor; assay: Inhibition of human H3R expressed in methylhistamine-induced human H3-bla U2OS cells at 10 uM incubated for 30 mins by beta-lactamase complementation technology relative to control; format: cell-based

Compound: COc1cc2c(cc1OC)C(=O)C(CC1CCN(Cc3ccccc3)CC1)C2 (stereo not given) [DONEPEZIL]
- Activity [1]: inactive
- Activity [2]: inactive
- CC50 at 72 h ([3]; sh-sy5y): 25.1 µM
- Activity [4]: inactive

Compound: COc1ccc(-c2coc3cc(OCCNC4CCCCC4)ccc3c2=O)cc1
- IC50 ([5]; read-out: IC50): 21.6 µM
- inhibition [6]: 73.7%
- IC50 ([7]; read-out: IC50): 5 µM
- IC50 ([8]; read-out: IC50): > 50 µM
- Activity [9]: 0.01 equiv/µM
- inhibition [10]: 41%

Compound: CCN(C)CCCCOc1ccc2c(=O)c(-c3ccc(OC)cc3)coc2c1
- IC50 ([7]; read-out: IC50): 9.47 µM
- IC50 ([8]; read-out: IC50): 0.43 µM
- Activity [9]: 0.11 equiv/µM

Compound: COc1ccc(-c2coc3cc(OCCNC4CCCC4)ccc3c2=O)cc1
- IC50 ([5]; read-out: IC50): 5.98 µM
- inhibition [6]: 78.5%
- IC50 ([7]; read-out: IC50): 4.5 µM
- IC50 ([8]; read-out: IC50): > 50 µM
- Activity [9]: 0.01 equiv/µM
- inhibition [10]: 47.1%

Compound: O=c1c(-c2ccc(OCCN3CCCCC3)cc2)coc2cc(OCCCCN3CCCCC3)ccc12
- IC50 ([5]; read-out: IC50): 2.49 µM
- inhibition [6]: 85.1%
- IC50 ([7]; read-out: IC50): 0.2 µM
- IC50 ([8]; read-out: IC50): 0.41 µM
- Activity [9]: 0.11 equiv/µM
- inhibition [10]: 72.4%

Compound: COc1ccc(-c2coc3cc(OCCNC(=O)OC(C)(C)C)ccc3c2=O)cc1
- IC50 [5]: Not Active
- inhibition [6]: -0.17%
- IC50 [7]: Not Active
- IC50 ([8]; u2os): Not Active
- Activity [9]: 0.05 equiv/µM

Compound: COc1ccc(-c2coc3cc(OCCNc4c5c(nc6ccccc46)CCCC5)ccc3c2=O)cc1
- IC50 ([5]; read-out: IC50): 0.38 µM
- inhibition [6]: 85.8%
- IC50 ([7]; read-out: IC50): 0.96 µM
- IC50 ([8]; read-out: IC50): > 10 µM
- Activity [9]: 0.01 equiv/µM
- inhibition [10]: 60.5%

Compound: CCN(C)C(=O)Oc1cccc([C@H](C)N(C)C)c1 [RIVASTIGMINE]
- CC50 at 72 h ([3]; SH-SY5Y cells): 67.8 µM

Compound: COc1ccc(-c2coc3cc(OCCCCN4CCCCC4)ccc3c2=O)cc1
- IC50 ([5]; read-out: IC50): 8.83 µM
- IC50 ([7]; read-out: IC50): 3.98 µM
- IC50 ([8]; read-out: IC50): 0.73 µM
- Activity [9]: 0.07 equiv/µM

Compound: O=c1c(-c2ccc(OCCN3CCCCC3)cc2)coc2cc(OCCN3CCCC3)ccc12
- IC50 ([5]; read-out: IC50): 4.55 µM
- IC50 ([7]; read-out: IC50): 0.71 µM
- IC50 ([8]; read-out: IC50): 2.07 µM
- Activity [9]: 0.14 equiv/µM

Compound: CCN(C)CCCOc1ccc2c(=O)c(-c3ccc(OC)cc3)coc2c1
- IC50 ([7]; read-out: IC50): 22.6 µM
- IC50 ([8]; read-out: IC50): 0.52 µM
- Activity [9]: 0.12 equiv/µM

Compound: COc1ccc(-c2coc3cc(OCCOCCN4CCCCC4)ccc3c2=O)cc1
- IC50 ([5]; read-out: IC50): > 50 µM
- inhibition [6]: 35%
- IC50 ([7]; read-out: IC50): > 50 µM
- IC50 ([8]; read-out: IC50): > 50 µM
- Activity [9]: 0.01 equiv/µM
- inhibition [10]: 30.3%

Compound: S=C(NC1CCCCC1)N1CCC(c2cnc[nH]2)CC1 [THIOPERAMIDE]
- inhibition [10]: 71.1%
- CC50 at 72 h ([3]; SH-SY5Y cells): 85.8 µM

Compound: O=c1c(-c2ccc(OCCN3CCCCC3)cc2)coc2cc(OCCN3CCCCC3)ccc12
- IC50 ([5]; read-out: IC50): 2.92 µM
- inhibition [6]: 82.8%
- IC50 ([7]; read-out: IC50): 0.35 µM
- IC50 ([8]; read-out: IC50): 1.94 µM
- Activity [9]: 0.14 equiv/µM
- inhibition [10]: 71.5%

Compound: Cc1c(C)c2c(c(C)c1O)CCC(C)(C(=O)O)O2 (stereo not given)
- Activity [9]: 1 equiv/µM

Compound: O=c1c(-c2ccc(O)cc2)coc2cc(OCCCCN3CCCCC3)ccc12
- IC50 ([5]; read-out: IC50): 24.8 µM
- inhibition [6]: 63.4%
- IC50 ([7]; read-out: IC50): 26.8 µM
- IC50 ([8]; read-out: IC50): > 50 µM
- Activity [9]: 0.88 equiv/µM
- inhibition [10]: 6.88%

Compound: COc1ccc(-c2coc3cc(OCCN)ccc3c2=O)cc1.Cl
- IC50 [5]: Not Active
- inhibition [6]: 16.9%
- IC50 ([7]; read-out: IC50): > 50 µM
- IC50 ([8]; u2os): Not Active
- Activity [9]: 0.08 equiv/µM
- inhibition [10]: -6.69%

Compound: COc1ccc(-c2coc3cc(OCCN4C(=O)c5ccccc5C4=O)ccc3c2=O)cc1
- IC50 [5]: Not Active
- inhibition [6]: 11.2%
- IC50 ([7]; read-out: IC50): > 50 µM
- IC50 ([8]; u2os): Not Active
- Activity [9]: 0.01 equiv/µM
